Measured values taken from ChEMBL document CHEMBL3525992, “Identification of 20(S)-protopanaxadiol metabolites in human liver microsomes and human hepatocytes” (Drug Metab Dispos, 2011).
Values belong to the molecule of their own block, whether it stands above or below them.

Legend:
[1] = tested on: Hepatocyte; test: Retention time of the compound in human hepatocytes treated with 20(S)-protopanaxadiol at 50 uM after 180 mins by liquid chromatography-electrospray ionization ion trap mass spectrometry; assay type: ADME, cell-based; conditions: 3 h
How it was run: (§1)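 Human hepatocytes (2 million cells/ml) in Williams' E medium with substrate 50 µM, 0.5% (v/v) final MeOH, 37°C for 3 h. Negative controls were substrate at 0 h and no substrate at 3 h. Quenched with equal volume acetonitrile, in duplicate. Methanol was added, then centrifugation, dry-down and reconstitution. Analysed by C8 reversed-phase LC with formic acid/methanol–ammonium acetate gradient, ESI ion trap MSⁿ, m/z 100–800.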

[2] = tested on: Liver microsome; test: Drug level in mixed human liver microsomes treated with (20S,24R)-epoxydammarane-3,12,25-triol at 50 uM after 120 mins by liquid chromatography-electrospray ionization ion trap mass spectrometry in presence of UDPGA; assay type: ADME; conditions: 2 h
How it was run: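 Pooled HLM protein 1.0 mg/ml in 50 mM Tris-HCl pH 7.4 with 10 mM MgCl₂, 2 mM UDPGA and 25 µg/mL alamethicin. Preincubated 3 min at 37°C, then started with substrate (50 µM). Run 120 min, stopped with equal volume ice-cold acetonitrile. 0 min incubations served as controls, in duplicate. Processed and analysed by LC/ESI ion trap MSⁿ.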

[3] = tested on: Liver microsome; test: Drug metabolism in mixed human liver microsomes assessed as glucuronide conjugate metabolite level at 50 uM after 120 mins by liquid chromatography-electrospray ionization ion trap mass spectrometry in presence of UDPGA; assay type: ADME; conditions: 2 h
How it was run: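 Pooled human liver microsomes, 1.0 mg/ml protein, in 50 mM Tris-HCl pH 7.4 with 10 mM MgCl₂, 2 mM UDPGA and 25 µg/mL alamethicin. Preincubated 3 min at 37°C, started with substrate 50 µM (final MeOH 0.1%), run 120 min, stopped with ice-cold acetonitrile. Time-0 controls; duplicates. Analysed by LC/ESI ion-trap MSn.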

[4] = Drug excretion in Sprague-Dawley rat feces assessed as metabolite 2 ((20S,24S)-epoxydammarane-3,12,25-triol) level at 100 mg/kg/day, po qd for 11 days administered via gavage by liquid chromatography-electrospray ionization ion trap mass spectrometry; assay type: ADME, organism-based; parameters: route oral; conditions: in vivo, 264 h
How it was run: (§2)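 Rats given PPD by gavage at 100 mg/kg/day once daily for 11 days, as a 10 mg/ml solution in 0.5% carboxymethyl cellulose sodium, 0.5% polysorbate-80 and 99% saline; 20 rats housed singly in metabolic cages. Feces collected over 0–288 h and frozen at -20°C; blank feces taken before dosing.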

[5] = Drug excretion in Sprague-Dawley rat feces assessed as metabolite 3 ((20S,24R)-epoxydammarane-3,12,25-triol) level at 100 mg/kg/day, po qd for 11 days administered via gavage by liquid chromatography-electrospray ionization ion trap mass spectrometry; assay type: ADME, organism-based; parameters: route oral; conditions: in vivo, 264 h; how it was run: as §2
[6] = Drug excretion in Sprague-Dawley rat feces assessed as metabolite 4 ((20S,24S)-epoxydammarane-12,25-diol-3-one) level at 100 mg/kg/day, po qd for 11 days administered via gavage by liquid chromatography-electrospray ionization ion trap mass spectrometry; assay type: ADME, organism-based; parameters: route oral; conditions: in vivo, 264 h; how it was run: as §2
[7] = Drug excretion in Sprague-Dawley rat feces assessed as metabolite 5 ((20S,24R)-epoxydammarane-12,25-diol-3-one) level at 100 mg/kg/day, po qd for 11 days administered via gavage by liquid chromatography-electrospray ionization ion trap mass spectrometry; assay type: ADME, organism-based; parameters: route oral; conditions: in vivo, 264 h; how it was run: as §2
[8] = Oral bioavailability in rat at 25 mg/kg; assay type: ADME, organism-based; conditions: in vivo
[9] = Oral bioavailability in dog at 8 mg/kg; assay type: ADME, organism-based, Canis lupus familiaris; conditions: in vivo
[10] = Retention time of the compound at 100 uM measured after 60 mins by liquid chromatography-electrospray ionization ion trap mass spectrometry in presence of 10 uM 3-chloroperoxybenzoic acid; assay type: physicochemical; conditions: 1 h
How it was run: (§3)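 PPD 100 µM oxidised chemically with m-CPBA 10 µM in CH₂Cl₂, stirred at room temperature for 15 and 60 min. Mixture poured into Na₂CO₃-saturated ice water and extracted three times with ether before LC/MS analysis.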

[11] = Drug metabolism in human hepatocytes assessed as metabolite 6-2 ((3R,6S)-6-((3S,5R,8R,9R,10R,12R,14R,17S)-3,12-dihydroxy-4,4,8,10,14-pentamethylhexadecahydro-1H-cyclopenta[a]phenanthren-17-yl)-2-methylheptane-2,3,6-triol) formation at 50 uM after 180 mins by liquid chromatography-electrospray ionization ion trap mass spectrometry; assay type: ADME, cell-based, Hepatocyte; conditions: 3 h
[12] = Drug metabolism in human hepatocytes assessed as metabolite 7-1 ((2S,3S,4S,5R,6S)-6-(2-((2S,5S)-5-((3S,5R,8R,9R,10R,12R,14R,17S)-3,12-dihydroxy-4,4,8,10,14-pentamethylhexadecahydro-1H-cyclopenta[a]phenanthren-17-yl)-5-methyltetrahydrofuran-2-yl)propan-2-yloxy)-3,4,5-trihydroxytetrahydro-2H-pyran-2-carboxylic acid) formation at 50 uM after 180 mins by liquid chromatography-electrospray ionization ion trap mass spectrometry; assay type: ADME, cell-based, Hepatocyte; conditions: 3 h
[13] = Drug metabolism in human hepatocytes assessed as metabolite 7-2 ((2S,3S,4S,5R,6S)-6-(2-((2R,5S)-5-((3S,5R,8R,9R,10R,12R,14R,17S)-3,12-dihydroxy-4,4,8,10,14-pentamethylhexadecahydro-1H-cyclopenta[a]phenanthren-17-yl)-5-methyltetrahydrofuran-2-yl)propan-2-yloxy)-3,4,5-trihydroxytetrahydro-2H-pyran-2-carboxylic acid) formation at 50 uM after 180 mins by liquid chromatography-electrospray ionization ion trap mass spectrometry; assay type: ADME, cell-based, Hepatocyte; conditions: 3 h
[14] = tested on: Liver microsome; test: Drug metabolism in mixed human liver microsomes assessed as metabolite 6 ((24S,25)-epoxydammarane-3,12,20-triol formation at 50 uM after 60 mins by liquid chromatography-electrospray ionization ion trap mass spectrometry; assay type: ADME; conditions: 1 h
How it was run: (§4)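 Pooled human liver microsomes, 1.0 mg/ml protein, with substrate 50 µM in 100 mM potassium phosphate pH 7.4 (final MeOH 0.1% v/v). Preincubated 3 min at 37°C, started with NADPH 2.0 mM, run 60 min, stopped with ice-cold acetonitrile. Controls lacked NADPH or substrate; duplicates. Metabolites profiled by LC/ESI ion-trap MSn.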

[15] = tested on: Liver microsome; test: Drug metabolism in mixed human liver microsomes assessed as metabolite 2 ((20S,24S)-epoxydammarane-3,12,25-triol) formation at 50 uM after 60 mins by liquid chromatography-electrospray ionization ion trap mass spectrometry; assay type: ADME; conditions: 1 h; how it was run: as §4
[16] = tested on: Liver microsome; test: Drug metabolism in mixed human liver microsomes assessed as metabolite 3 ((20S,24R)-epoxydammarane-3,12,25-triol) formation at 50 uM after 60 mins by liquid chromatography-electrospray ionization ion trap mass spectrometry; assay type: ADME; conditions: 1 h; how it was run: as §4
[17] = tested on: Liver microsome; test: Drug metabolism in mixed human liver microsomes assessed as metabolite 4 ((20S,24S)-epoxydammarane-12,25-diol-3-one) formation at 50 uM after 60 mins by liquid chromatography-electrospray ionization ion trap mass spectrometry; assay type: ADME; conditions: 1 h; how it was run: as §4
[18] = tested on: Liver microsome; test: Drug metabolism in mixed human liver microsomes assessed as metabolite 5 ((20S,24R)-epoxydammarane-12,25-diol-3-one) formation at 50 uM after 60 mins by liquid chromatography-electrospray ionization ion trap mass spectrometry; assay type: ADME; conditions: 1 h; how it was run: as §4
[19] = Drug metabolism in human hepatocytes assessed as metabolite 6 ((24S,25)-epoxydammarane-3,12,20-triol formation at 50 uM after 180 mins by liquid chromatography-electrospray ionization ion trap mass spectrometry; assay type: ADME, cell-based, Hepatocyte; conditions: 3 h
[20] = Drug metabolism in human hepatocytes assessed as metabolite 2 ((20S,24S)-epoxydammarane-3,12,25-triol) formation at 50 uM after 180 mins by liquid chromatography-electrospray ionization ion trap mass spectrometry; assay type: ADME, cell-based, Hepatocyte; conditions: 3 h
[21] = Drug metabolism in human hepatocytes assessed as metabolite 3 ((20S,24R)-epoxydammarane-3,12,25-triol) formation at 50 uM after 180 mins by liquid chromatography-electrospray ionization ion trap mass spectrometry; assay type: ADME, cell-based, Hepatocyte; conditions: 3 h
[22] = Drug metabolism in human hepatocytes assessed as metabolite 4 ((20S,24S)-epoxydammarane-12,25-diol-3-one) formation at 50 uM after 180 mins by liquid chromatography-electrospray ionization ion trap mass spectrometry; assay type: ADME, cell-based, Hepatocyte; conditions: 3 h
[23] = Drug metabolism in human hepatocytes assessed as metabolite 5 ((20S,24R)-epoxydammarane-12,25-diol-3-one) formation at 50 uM after 180 mins by liquid chromatography-electrospray ionization ion trap mass spectrometry; assay type: ADME, cell-based, Hepatocyte; conditions: 3 h
[24] = Drug metabolism in human hepatocytes assessed as metabolite 6-1 ((3S,6S)-6-((3S,5R,8R,9R,10R,12R,14R,17S)-3,12-dihydroxy-4,4,8,10,14-pentamethylhexadecahydro-1H-cyclopenta[a]phenanthren-17-yl)-2-methylheptane-2,3,6-triol) formation at 50 uM after 180 mins by liquid chromatography-electrospray ionization ion trap mass spectrometry; assay type: ADME, cell-based, Hepatocyte; conditions: 3 h
[25] = Drug excretion in Sprague-Dawley rat feces treated with 20(S)-protopanaxadiol at 100 mg/kg/day, po qd for 11 days administered via gavage by liquid chromatography-electrospray ionization ion trap mass spectrometry; assay type: ADME, organism-based; parameters: route oral; conditions: in vivo, 264 h
How it was run: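 PPD given by gavage at 10 mg/ml in 0.5% carboxymethyl cellulose sodium, 0.5% polysorbate-80 and 99% saline; 20 rats, one per metabolic cage. Feces collected over 0–288 h (48 h after last dose), blanks taken before dosing, frozen at -20°C.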

[26] = tested on: Hepatocyte; test: Drug level in human hepatocytes treated with 20(S)-protopanaxadiol at 50 uM after 180 mins by liquid chromatography-electrospray ionization ion trap mass spectrometry; assay type: ADME, cell-based; conditions: 3 h; how it was run: as §1
[27] = tested on: Liver microsome; test: Retention time of the compound in mixed human liver microsomes treated with 20(S)-protopanaxadiol at 50 uM after 60 mins by liquid chromatography-electrospray ionization ion trap mass spectrometry; assay type: ADME; conditions: 1 h
How it was run: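 Pooled HLM protein 1.0 mg/ml with substrate 50 µM in 100 mM potassium phosphate pH 7.4, 0.1% (v/v) final MeOH. Preincubated 3 min at 37°C, started with 2.0 mM NADPH, incubated 60 min. Stopped with equal volume ice-cold acetonitrile. Controls lacked NADPH or substrate, in duplicate. Analysed on C8 reversed-phase column, formic acid methanol/ammonium acetate gradient, ESI ion trap MSⁿ.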

[28] = Retention time of the compound treated with 20(S)-protopanaxadiol at 100 uM measured after 60 mins by liquid chromatography-electrospray ionization ion trap mass spectrometry in presence of 10 uM 3-chloroperoxybenzoic acid; assay type: physicochemical; conditions: 1 h; how it was run: as §3

Drug metabolism [2]: metabolite_detected | Retention_time [1]: 16.9 min
Compound: CC(C)(O[C@@H]1O[C@H](C(=O)O)[C@@H](O)[C@H](O)[C@H]1O)[C@H]1CC[C@@](C)([C@H]2CC[C@]3(C)[C@@H]2[C@H](O)C[C@@H]2[C@@]4(C)CC[C@H](O)C(C)(C)[C@@H]4CC[C@]23C)O1

Drug excretion [25]: metabolite_detected | Drug metabolism [26]: metabolite_detected | Retention_time [27]: 19.7 min
Compound: CC(C)(O)[C@H]1CC[C@@](C)([C@H]2CC[C@]3(C)[C@@H]2[C@H](O)C[C@@H]2[C@@]4(C)CCC(=O)C(C)(C)[C@@H]4CC[C@]23C)O1

Further lines, the molecule ahead of its results:

Compound: CC(C)(O)[C@H](O)CC[C@](C)(O)[C@H]1CC[C@]2(C)[C@@H]1[C@H](O)C[C@@H]1[C@@]3(C)CC[C@H](O)C(C)(C)[C@@H]3CC[C@]12C
Retention_time [1]: 15.8 min

Compound: CC(C)=CCC[C@](C)(O)[C@H]1CC[C@]2(C)[C@@H]1[C@H](O)C[C@@H]1[C@@]3(C)CC[C@H](O)C(C)(C)[C@@H]3CC[C@]12C
Drug metabolism [3]: metabolite_not_detected | Drug excretion [4]: metabolite_detected | Drug excretion [5]: metabolite_detected | Drug excretion [6]: metabolite_detected | Drug excretion [7]: metabolite_detected | bioavailability [8]: 31% | bioavailability [9]: 9.6% | Retention_time [10]: 22.3 min | Drug metabolism [11]: metabolite_detected | Drug metabolism [12]: metabolite_detected | Drug metabolism [13]: metabolite_detected | Drug metabolism [14]: metabolite_detected | Drug metabolism [15]: metabolite_detected | Drug metabolism [16]: metabolite_detected | Drug metabolism [17]: metabolite_detected | Drug metabolism [18]: metabolite_detected | Drug metabolism [19]: metabolite_detected | Drug metabolism [20]: metabolite_detected | Drug metabolism [21]: metabolite_detected | Drug metabolism [22]: metabolite_detected | Drug metabolism [23]: metabolite_detected | Drug metabolism [24]: metabolite_detected

Compound: CC1(C)O[C@H]1CC[C@](C)(O)[C@H]1CC[C@]2(C)[C@@H]1[C@H](O)C[C@@H]1[C@@]3(C)CC[C@H](O)C(C)(C)[C@@H]3CC[C@]12C
Drug excretion [25]: metabolite_detected | Retention_time [28]: 18.7 min | Drug metabolism [26]: metabolite_detected | Retention_time [27]: 18.7 min
